From ChEMBL document CHEMBL1123779, “Modifications of primaquine as antimalarials. 4. 5-Alkoxy derivatives of primaquine” (J Med Chem, 1987)

What was measured:
Plasmodium cynomolgi [1] = assay: Cures in Plasmodium cynomolgi infected Rhesus monkeys (Macaca mulatta) on 0.316 mg/kg/day after 7 days; cured 1 of 1; type: functional
Plasmodium cynomolgi [2] = assay: Cures in Plasmodium cynomolgi infected Rhesus monkeys (Macaca mulatta) on 1 mg/kg/day after 7 days; cured 1 of 1; type: functional
Plasmodium cynomolgi [3] = assay: Cures in Plasmodium cynomolgi infected Rhesus monkeys (Macaca mulatta) on 0.1 mg/kg/day after 7 days; cured 0 of 1; type: functional
Mus musculus [4] = assay: (§1) Suppressive blood schizonticidal antimalarial activity evaluated in the trophozoite-induced Plasmodium berghei infection in mice (Mus musculus) at a dose 40 mg/kg; type: functional
How it was run: (§2)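 Run at the Rane Laboratory with blood-induced P. berghei infections in mice, five animals per group. A cure is a mouse surviving to 60 days postinfection. Deaths before day 6 are recorded separately as toxic deaths. Activity is scored from the increase in mean survival time over untreated controls, and counts as active when treated MST is more than twice control MST.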

Mus musculus [5] = assay: Suppressive blood schizonticidal antimalarial activity evaluated in the trophozoite-induced Plasmodium berghei infection in mice (Mus musculus) at a dose 160 mg/kg given as no. of toxic deaths; type: functional
How it was run: (§3)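 Rane Laboratory mouse test with blood-induced P. berghei infection, five mice per group. Toxic deaths are deaths occurring before the 6th day postinfection.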

Mus musculus [6] = assay: Suppressive blood schizonticidal antimalarial activity evaluated in the trophozoite-induced Plasmodium berghei infection in mice (Mus musculus) at a dose 320 mg/kg given as no. of toxic deaths; type: functional; how it was run: as §3
Plasmodium berghei [7] = assay: Suppressive blood schizonticidal antimalarial activity evaluated in the trophozoite-induced Plasmodium berghei infection in mice (Mus musculus) at a dose 640 mg/kg given as number of toxic deaths; type: toxicity, organism-based; set-up: dose 640 mg/kg; settings: in vivo; how it was run: as §3
Mus musculus [8] = assay: Suppressive blood schizonticidal antimalarial activity evaluated in the trophozoite-induced Plasmodium berghei infection in mice (Mus musculus) at a dose 2.5 mg/kg; type: functional
How it was run: (§4)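 Run at the Rane Laboratory in mice infected with blood-induced P. berghei, five animals per group. Activity is the increase in mean survival time over untreated infected controls. A compound counts as active when treated-group MST is more than twice the control MST. Cures are mice surviving at 60 days postinfection.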

Plasmodium berghei [9] = assay: Blood schizonticidal antimalarial activity in the trophozoite-induced Plasmodium berghei infection in mice (Mus musculus) at 20 mg/kg; type: functional; set-up: unit not given beside the values; how it was run: as §4
Mus musculus [10] = assay: Suppressive blood schizonticidal antimalarial activity evaluated in the trophozoite-induced Plasmodium berghei infection in mice (Mus musculus) at a dose 10 mg/kg; type: functional; how it was run: as §4
Mus musculus [11] = assay: Suppressive blood schizonticidal antimalarial activity evaluated in the trophozoite-induced Plasmodium berghei infection in mice (Mus musculus) at a dose 5 mg/kg; type: functional; set-up: unit not given beside the values; how it was run: as §4
Mus musculus [12] = assay: Suppressive blood schizonticidal antimalarial activity evaluated in the trophozoite-induced Plasmodium berghei infection in mice (Mus musculus) at a dose 80 mg/kg; type: functional; set-up: unit not given beside the values; how it was run: as §4
Plasmodium cynomolgi [13] = assay: Cures in Plasmodium cynomolgi infected Rhesus monkeys (Macaca mulatta) on 1 mg/kg/day after 7 days; cured 0 of 1; type: functional
Plasmodium cynomolgi [14] = assay: Cures in Plasmodium cynomolgi infected Rhesus monkeys (Macaca mulatta) on 10.0 mg/kg/day after 7 days; cured 1 of 1; type: functional
Plasmodium cynomolgi [15] = assay: Cures in Plasmodium cynomolgi infected Rhesus monkeys (Macaca mulatta) on 3.16 mg/kg/day after 7 days; cured 2 of 2; type: functional
Mus musculus [16] = assay: Suppressive blood schizonticidal antimalarial activity evaluated in the trophozoite-induced Plasmodium berghei infection in mice (Mus musculus) at a dose 160 mg/kg given as no. of cures; type: functional; how it was run: as §2
Mus musculus [17] = assay: Suppressive blood schizonticidal antimalarial activity evaluated in the trophozoite-induced Plasmodium berghei infection in mice (Mus musculus) at a dose 320 mg/kg given as number of cures; type: functional; how it was run: as §2
Plasmodium berghei [18] = assay: Blood schizonticidal activity in trophozoite-induced Plasmodium berghei infected mice (Mus musculus) at 40 mg/kg; numbers cured; type: functional; how it was run: as §2
Mus musculus [19] = assay: Suppressive blood schizonticidal antimalarial activity evaluated in the trophozoite-induced Plasmodium berghei infection in mice (Mus musculus) at a dose 640 mg/kg given as no. of cures; type: functional; how it was run: as §2
Mus musculus [20] = assay: Suppressive blood schizonticidal antimalarial activity evaluated in the trophozoite-induced Plasmodium berghei infection in mice (Mus musculus) at a dose 80 mg/kg given as no. of cures; type: functional; how it was run: as §2
Plasmodium cynomolgi [21] = assay: Cures in Plasmodium cynomolgi infected Rhesus monkeys (Macaca mulatta) on 0.316 mg/kg/day after 7 days; cured 0 of 3; type: functional
Plasmodium cynomolgi [22] = assay: Cures in Plasmodium cynomolgi infected Rhesus monkeys (Macaca mulatta) on 1 mg/kg/day after 7 days; cured 2 of 2; type: functional
Plasmodium cynomolgi [23] = assay: Cures in Plasmodium cynomolgi infected Rhesus monkeys (Macaca mulatta) on 0.1 mg/kg/day after 7 days; cured 1 of 2; type: functional
Mus musculus [24] = assay: as §1; type: functional; set-up: unit not given beside the values; how it was run: as §4

Which Cures/no. of animals (Plasmodium cynomolgi [1]) does the source give for `C=CCCOc1c(OC)cc(NC(C)CCCN)c2nccc(C)c12` (configuration not stated) here?
The Cures/no. of animals was 1.

What about the Cures/no. of animals (Plasmodium cynomolgi [2]) of the same compound?
Its Cures/no. of animals is 1.

And the Cures/no. of animals (Plasmodium cynomolgi [3])?
The Cures/no. of animals was 0.

What about the Cures (Mus musculus [4]) of the same compound?
The Cures was 1.

And the Toxic deaths (Mus musculus [5])?
The Toxic deaths was 5.

What about the Toxic deaths (Mus musculus [6]) of the same compound?
The Toxic deaths was 5.

What about the Toxic deaths (Plasmodium berghei [7]) of the same compound?
The Toxic deaths was 5.

What about the “Delta MST” value (Mus musculus [8]) of the same compound?
Its value is 7.5.

And the “Delta MST” value (Plasmodium berghei [9])?
Its value is 8.8.

And the “Delta MST” value (Mus musculus [10])?
The value was 7.5.

What about the “Delta MST” value (Mus musculus [11]) of the same compound?
Its value is 8.1.

And the “Delta MST” value (Mus musculus [12])?
The value was 0.

With `CCCCCCCCCCCOc1c(OC)cc(NC(C)CCCN)c2nccc(C)c12` (configuration not stated) as the compound, how does the Cures/no. of animals (Plasmodium cynomolgi [13]) read?
The Cures/no. of animals was 0.

What about the Cures/no. of animals (Plasmodium cynomolgi [14]) of the same compound?
Its Cures/no. of animals is 1.

And the Cures/no. of animals (Plasmodium cynomolgi [15])?
The Cures/no. of animals was 2.

What about the Cures (Mus musculus [16]) of the same compound?
The Cures was 5.

What about the Cures (Mus musculus [17]) of the same compound?
Its Cures is 5.

And the Cures (Plasmodium berghei [18])?
The Cures was 1.

And the Cures (Mus musculus [19])?
Its Cures is 5.

What about the Cures (Mus musculus [20]) of the same compound?
The Cures was 2.

What about the “Delta MST” value (Plasmodium berghei [9]) of the same compound?
Its value is 1.

And the “Delta MST” value (Mus musculus [10])?
Its value is 3.7.

`COc1cc(NC(C)CCCN)c2nccc(C)c2c1OCCCCCCCCOc1ccccc1` (configuration not stated) was tested. Which Cures/no. of animals (Plasmodium cynomolgi [21]) did it give?
Its Cures/no. of animals is 0.

What about the Cures/no. of animals (Plasmodium cynomolgi [22]) of the same compound?
The Cures/no. of animals was 2.

What about the Cures/no. of animals (Plasmodium cynomolgi [23]) of the same compound?
The Cures/no. of animals was 1.

And the Cures (Mus musculus [16])?
Its Cures is 3.

What about the Toxic deaths (Mus musculus [6]) of the same compound?
Its Toxic deaths is 2.

And the Toxic deaths (Plasmodium berghei [7])?
Its Toxic deaths is 1.

What about the “Delta MST” value (Plasmodium berghei [9]) of the same compound?
The value was 3.

And the “Delta MST” value (Mus musculus [10])?
Its value is 0.6.

What about the “Delta MST” value (Mus musculus [24]) of the same compound?
The value was 9.4.

And the “Delta MST” value (Mus musculus [12])?
Its value is 4.4.
